Active and inactive are the calls of the source. The calls are words filed in the database; no cut-off is given here.
Key:
[1] = molecular target: Mitogen-activated protein kinase 8 (Mus musculus) (UniProt Q91Y86); test: Activation of JNK1 in mouse RAW264.7 cells assessed as phosphorylation at Thr183/Tyr185 at 50 uM after 30 mins by Western blotting analysis; type: cell-based
Summary of the method: (§1)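 Serum-starved RAW264.7 cells exposed in serum-free medium for 30 min to 4 h; 5 μM anisomycin for 30 min as positive control. Whole-cell lysates (30 μg/lane) blotted for JNKs dually phosphorylated at Thr183/Tyr185 and total JNKs, chemiluminescent detection.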

[2] = molecular target: T1, MAP kinase p38 (Homo sapiens) (UniProt O15264+Q15759+Q16539+P53778); test: Activation of p38MAPK in mouse RAW264.7 cells assessed as phosphorylation at Thr180/Tyr182 at 50 uM after 1 hr by Western blotting analysis; type: cell-based
Summary of the method: (§2)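 p38 phosphorylation at Thr180/Tyr182 and total p38 probed in whole-cell lysates (35 μg/lane) of serum-starved RAW264.7 cells treated for 30 min to 4 h in serum-free medium. Positive controls were 5 μM anisomycin or 75 ng/mL EGF for 30 min. Chemiluminescent Western detection.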

[3] = molecular target: Mitogen-activated protein kinase 9/10 (Mus musculus) (UniProt Q9WTU6+Q61831); test: Activation of JNK2/3 in mouse RAW264.7 cells assessed as phosphorylation at 50 uM after 30 mins to 4 hrs by Western blotting analysis; type: cell-based; conditions: TDE = time-dependent effect; summary of the method: as §1
Mitogen-activated protein kinase 9/10 (Mus musculus), sequence (Q61831 whole entry, looked up): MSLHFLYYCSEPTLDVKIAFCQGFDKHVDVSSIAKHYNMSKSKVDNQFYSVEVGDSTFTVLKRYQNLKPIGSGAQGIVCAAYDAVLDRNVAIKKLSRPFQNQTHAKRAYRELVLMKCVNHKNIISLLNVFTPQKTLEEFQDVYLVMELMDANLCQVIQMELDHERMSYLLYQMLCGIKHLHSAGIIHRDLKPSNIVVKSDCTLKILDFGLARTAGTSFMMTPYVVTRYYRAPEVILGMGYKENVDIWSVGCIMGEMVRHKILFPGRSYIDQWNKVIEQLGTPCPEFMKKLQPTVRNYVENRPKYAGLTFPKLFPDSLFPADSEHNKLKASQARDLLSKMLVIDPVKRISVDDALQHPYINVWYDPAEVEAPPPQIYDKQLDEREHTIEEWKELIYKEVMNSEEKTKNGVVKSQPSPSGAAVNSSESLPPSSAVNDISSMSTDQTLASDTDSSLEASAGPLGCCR
Mitogen-activated protein kinase 9/10 (Mus musculus), sequence (Q9WTU6 whole entry, looked up): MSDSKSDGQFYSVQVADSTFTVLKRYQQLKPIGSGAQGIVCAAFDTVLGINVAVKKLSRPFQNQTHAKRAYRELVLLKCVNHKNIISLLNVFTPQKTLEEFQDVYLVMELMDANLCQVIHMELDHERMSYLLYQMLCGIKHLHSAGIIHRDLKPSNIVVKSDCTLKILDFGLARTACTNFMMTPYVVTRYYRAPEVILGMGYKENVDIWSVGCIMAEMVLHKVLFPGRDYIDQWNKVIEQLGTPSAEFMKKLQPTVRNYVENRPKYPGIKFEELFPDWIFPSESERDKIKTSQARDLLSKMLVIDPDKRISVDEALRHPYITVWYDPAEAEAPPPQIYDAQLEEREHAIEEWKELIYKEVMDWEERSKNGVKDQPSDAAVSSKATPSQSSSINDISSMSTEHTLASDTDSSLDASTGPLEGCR

[4] = molecular target: T1, MAP kinase p38 (Homo sapiens); test: Activation of p38MAPK in mouse RAW264.7 cells assessed as phosphorylation at Thr180/Tyr182 at 50 uM after 30 mins to 4 hrs by Western blotting analysis; type: cell-based; conditions: TDE = time-dependent effect; summary of the method: as §2
[5] = molecular target: Mitogen-activated protein kinase 1 (Mus musculus) (UniProt P63085); test: Activation of ERK2 in mouse RAW264.7 cells assessed as phosphorylation at Thr185/Tyr187 at 50 uM after 30 mins by Western blotting analysis; type: cell-based
Mitogen-activated protein kinase 1 (Mus musculus), sequence (P63085 whole entry): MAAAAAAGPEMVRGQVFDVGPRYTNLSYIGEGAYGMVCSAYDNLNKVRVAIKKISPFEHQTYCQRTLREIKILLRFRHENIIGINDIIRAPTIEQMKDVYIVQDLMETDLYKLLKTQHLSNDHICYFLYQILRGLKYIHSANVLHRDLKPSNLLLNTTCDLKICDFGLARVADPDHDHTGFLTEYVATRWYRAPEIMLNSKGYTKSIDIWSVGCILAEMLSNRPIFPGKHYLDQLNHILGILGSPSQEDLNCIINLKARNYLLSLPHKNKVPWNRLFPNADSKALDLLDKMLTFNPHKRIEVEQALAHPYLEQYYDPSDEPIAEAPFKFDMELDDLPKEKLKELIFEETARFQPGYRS
Summary of the method: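 RAW264.7 cells (passage 5-25) seeded at 1 × 10⁵ cells/cm², serum-starved overnight, then exposed in serum-free medium for 30 min to 3 h; 0.1% DMSO vehicle; 75 ng/mL EGF for 30 min as positive control. Whole-cell lysates (20 μg/lane) on 10% SDS-PAGE, blotted for phospho-ERK1 (Thr202/Tyr204), phospho-ERK2 (Thr185/Tyr187) and total ERK1/2, chemiluminescent detection.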

[6] = molecular target: T2, Nuclear factor erythroid 2-related factor 2 (Mus musculus) (UniProt Q60795); test: Activation of Nrf2 in mouse RAW264.7 cells assessed as induction of Hmox1 mRNA expression at 50 uM after 6 hrs by real-time PCR analysis in presence of […] N-acetyl-L-cysteine; type: cell-based
T2 sequence (whole entry): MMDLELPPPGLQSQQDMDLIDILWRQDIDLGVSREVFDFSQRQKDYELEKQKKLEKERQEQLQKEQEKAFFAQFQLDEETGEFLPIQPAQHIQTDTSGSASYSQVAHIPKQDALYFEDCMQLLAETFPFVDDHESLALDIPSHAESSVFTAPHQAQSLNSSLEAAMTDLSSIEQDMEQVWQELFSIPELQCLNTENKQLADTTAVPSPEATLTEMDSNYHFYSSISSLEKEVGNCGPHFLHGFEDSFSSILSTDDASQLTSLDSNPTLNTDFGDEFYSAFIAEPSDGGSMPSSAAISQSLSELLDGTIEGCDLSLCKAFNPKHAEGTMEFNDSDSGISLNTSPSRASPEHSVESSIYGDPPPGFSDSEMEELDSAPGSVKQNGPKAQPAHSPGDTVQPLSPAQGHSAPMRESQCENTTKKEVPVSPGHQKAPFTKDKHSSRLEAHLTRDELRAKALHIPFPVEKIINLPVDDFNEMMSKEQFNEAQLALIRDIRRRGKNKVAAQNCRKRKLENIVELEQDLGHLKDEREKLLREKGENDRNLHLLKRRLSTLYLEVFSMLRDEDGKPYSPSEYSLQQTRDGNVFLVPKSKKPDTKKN

[7] = molecular target: T2, Nuclear factor erythroid 2-related factor 2 (Mus musculus); test: Activation of Nrf2 in mouse RAW264.7 cells assessed as reduction of KEAP1 protein level at 10 to 50 uM after 6 hrs by Western blotting analysis; type: cell-based
Summary of the method: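 Whole-cell lysates (20 μg/lane) from serum-starved RAW264.7 cells given 10-50 μM for 6 h or 50 μM for 1-6 h in serum-free medium, 0.1% DMSO vehicle. Keap1 and actin detected by chemiluminescent Western blot; Keap1 band intensity normalized to actin, mean of three experiments.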

[8] = molecular target: T2, Nuclear factor erythroid 2-related factor 2 (Mus musculus); test: Activation of Nrf2 in mouse RAW264.7 cells assessed as upregulation of HO1 protein expression at 50 uM after 3 hrs by Western blotting analysis; type: cell-based
Summary of the method: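 HO-1 protein in whole-cell lysates (20 μg/lane) of serum-starved RAW264.7 cells after 6 h at 10-50 μM or 50 μM for 1-6 h in serum-free medium, 0.1% DMSO control. Chemiluminescent Western blot; HO-1 densitometry normalized to actin, mean of three experiments.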

[9] = molecular target: T2, Nuclear factor erythroid 2-related factor 2 (Mus musculus); test: Activation of Nrf2 in mouse RAW264.7 cells assessed as upregulation of Hmox1 gene expression at 25 uM after 6 hrs by real-time PCR analysis relative to GAPDH mRNA expression; type: cell-based
Summary of the method: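 RAW264.7 cells treated 6 h in serum-free medium, 0.1% DMSO control. Total RNA (2 μg) reverse transcribed; TaqMan qPCR for Hmox1 and Gapdh, 40 cycles. Relative expression by 2^−ΔΔCT, normalized to Gapdh; mean ± SD of three experiments.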

[10] = Drug metabolism in culture medium assessed as 7-O-galloylquercetin level; type: physicochemical
Summary of the method: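 Compound incubated in culture medium without cells. Medium aliquots diluted 1:1 in methanol with 5% acetic acid, centrifuged, and analysed by phenyl-column UPLC with negative-mode ESI-QqTOF MS.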

RAW264.7 [11] = test: Drug uptake in mouse RAW264.7 cells measured per 10^6 cells at 50 uM after 3 hrs; type: ADME, cell-based; conditions: raw264.7, 3 h
Summary of the method: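 Cells given 50 μM for up to 6 h, then scraped, washed twice in PBS and sonicated in methanol with 5% acetic acid. Supernatant analysed by UPLC on a phenyl column (water/1% acetic acid/methanol to methanol gradient, 35 °C) with negative ESI-QqTOF MS. Contents expressed as nmol per 10⁶ cells.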

RAW264.7 [12] = test: Cytotoxicity against mouse RAW264.7 cells assessed as decreased cell viability at 50 uM after 6 hrs by MTT assay; type: cell-based; conditions: raw264.7, 6 h
Summary of the method: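 Serum-starved RAW264.7 cells exposed 6 h at 10 or 50 μM; 0.1% DMSO control (100% viability), 1.5% Triton X-100 positive control. Cells washed and incubated 2 h at 37 °C with 0.5 mg/mL MTT in serum-free medium. Formazan dissolved in DMSO, A540 read, viability relative to DMSO-treated cells.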

Mitogen-activated protein kinase 8 (Mus musculus), sequence (Q91Y86 whole entry): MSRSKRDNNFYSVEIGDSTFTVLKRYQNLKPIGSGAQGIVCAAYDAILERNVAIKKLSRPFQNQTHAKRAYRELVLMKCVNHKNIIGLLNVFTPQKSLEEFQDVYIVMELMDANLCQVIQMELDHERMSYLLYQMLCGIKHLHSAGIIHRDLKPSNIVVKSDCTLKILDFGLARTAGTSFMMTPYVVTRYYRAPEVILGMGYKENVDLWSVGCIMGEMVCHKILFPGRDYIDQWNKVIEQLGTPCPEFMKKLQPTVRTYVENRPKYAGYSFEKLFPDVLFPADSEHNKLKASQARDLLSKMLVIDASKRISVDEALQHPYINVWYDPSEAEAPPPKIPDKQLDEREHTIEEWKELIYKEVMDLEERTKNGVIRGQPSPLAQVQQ

For `O=C(Oc1cc(O)c2c(c1)O[C@H](c1ccc(O)c(O)c1)[C@@H](O)C2=O)c1cc(O)c(O)c(O)c1`, the Activity [1] was “Active”, the Activity [2] was “Active” and the Activity [3] was “tde”. The Activity [4] was “tde”, the Activity [5] was “Active” and the Activity [6] was “inactive”. For the same compound, the Activity [7] was “Dose-dependent effect”, the fold change (FC) [8] was 1.3 and the fold change (FC) [9] was 4.8. For the same compound, the Drug metabolism [10] was “Not Active”, the Drug uptake (RAW264.7 [11]) was 1.03 nmol and the Activity (RAW264.7 [12]) was 72%.
